GPR7 antag = antagonists of human GPR7 (neuropeptides B/W receptor 1) | GPR7-expressing cells, fluorescence antagonist assay | inhibition, % at 4.4 µM | 1.1% of 290,000 active | AID 1861; in the data active means inhibition above about 16%, passing the limit was not always enough;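 further: cells stimulated with the agonist NPW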
Target sequence (P48145 whole entry, looked up): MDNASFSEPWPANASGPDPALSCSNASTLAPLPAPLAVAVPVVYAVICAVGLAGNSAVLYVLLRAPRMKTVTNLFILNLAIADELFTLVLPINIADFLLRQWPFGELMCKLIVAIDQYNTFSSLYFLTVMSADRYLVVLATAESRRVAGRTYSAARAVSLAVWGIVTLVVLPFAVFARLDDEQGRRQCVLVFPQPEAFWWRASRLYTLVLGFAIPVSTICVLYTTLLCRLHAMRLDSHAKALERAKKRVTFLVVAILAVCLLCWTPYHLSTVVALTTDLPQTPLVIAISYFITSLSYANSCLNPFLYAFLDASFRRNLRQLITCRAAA
GalR3 antag = human GalR3 antagonism. O60755. HEK293 GalR3-CNG cAMP membrane potential fluorescence; galR3 body fused to GalR1 C-terminus. inhibition, % at 3 µM. 0.44% of 360,000 active. AID 651719;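 active means inhibition above the screen-wide average plus 3 SD, cut at about 13% in these data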;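 further: forskolin and galanin both at EC90 stimulate the cells; cAMP rise reported by CNG channel membrane potential dye signal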
Target sequence (O60755 1-299 limits assumed): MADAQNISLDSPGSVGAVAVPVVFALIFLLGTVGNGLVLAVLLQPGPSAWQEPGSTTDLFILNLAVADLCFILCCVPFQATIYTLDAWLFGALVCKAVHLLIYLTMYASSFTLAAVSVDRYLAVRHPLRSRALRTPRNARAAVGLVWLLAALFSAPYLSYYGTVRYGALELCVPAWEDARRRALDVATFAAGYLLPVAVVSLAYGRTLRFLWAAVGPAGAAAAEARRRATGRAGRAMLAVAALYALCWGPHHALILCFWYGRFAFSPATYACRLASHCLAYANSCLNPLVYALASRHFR
CHO parental Ca = signal in parental CHO cells, OX1R antagonist counter-screen. AID 463079. parental CHO-K1, ATP-induced calcium, Fluo-8 fluorescence. inhibition, % at 5.6 µM. 0.63% of 330,000 active;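 active means inhibition above that plate's mean sample inhibition plus 3 SD, cut at about 26% in these data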
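Material: parental CHO cells / Compound: single nominal dose of 5.6 µM per compound / Signal: Fluo-8 fluorescence / Replicates: singlicate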
OX1R antag-1 = blocks the human orexin 1 receptor; OX1R-expressing cells, FRET antagonist read-out; O43613; 1.8% of 330,000 active; inhibition, % at 6.6 µM; in the data active means inhibition mostly above about 38%, no sharp cut-off; inactive means mostly below about 40%
OX1R antag-2 = human HCRTR1 antagonism. O43613. CHO/OX1R cells, Fluo-8 calcium fluorescence, orexin A. inhibition, % at 5 µM. 0.43% of 330,000 active;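 active means inhibition above its plate's threshold, mean inhibition of all tested compounds on the plate plus 3 SD, cut at about 37% in these data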
GPR7 antag cf = human GPR7 antagonism, confirmation assay; inhibition, % at 4.4 µM; 52% of 2,400 active; shares compounds with GPR7 antag; GPR7-expressing cells, calcium fluorescence antagonist mode; in the data active means inhibition above about 24%;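 further: stimulated with the GPR7 agonist NPW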
MCHR1 antag = MCHR1 (human) antagonism in GPR7 counter-screen. shares compounds with GPR7 antag. MCHR1-expressing cells, fluorescence antagonist assay. 62% of 2,400 active. inhibition, % at 4.4 µM. AID 2148; in the data active means inhibition above about 22%
A number is an active result; . = inactive; / = not tested or not shown; ! = a repeat was not active. Hits are enriched below; roughly 3.1% of the tested compounds scored in any of these assays.

SMILES	GPR7 antag	GalR3 antag	CHO parental Ca	OX1R antag-1	OX1R antag-2	GPR7 antag cf	MCHR1 antag
CCOc1cc(CNC2CCCC2)cc(Cl)c1OCc1ccccc1	26	.	.	.	.	40	30
CCc1ccc(/C=C2/Sc3ccccc3N(CC(=O)NCCCN3CCOCC3)C2=O)cc1	24.6	.	.	.	.	.	.
O=C(COC(=O)Cc1c(F)cccc1Cl)NC(=O)c1ccccc1	.	.	.	.	.	/	/
CCOC(=O)c1[nH]c2ccc(OC)cc2c1NS(=O)(=O)c1ccc(OC)cc1OC	22	.	.	.	.	32	.
O=C(Nc1nc(-c2cccs2)c(C(=O)C(F)(F)F)s1)c1ccco1	.	.	.	.	.	/	/
CC(C)(C)NC(=O)C(c1ccc(C(F)(F)F)cc1)n1c(=O)c(-c2cc3ccccc3[nH]2)nc2ccccc21 (stereo not drawn)	/	.	/	/	/	/	/
CC(C)C(c1nnnn1Cc1ccc(F)cc1)N1CCN(Cc2ccc3c(c2)OCO3)CC1 (stereo not drawn)	27	.	.	.	.	.	25
Cc1noc(C)c1NC(=O)N(C)C[C@H]1OCc2cn(nn2)CCCC(=O)N([C@H](C)CO)C[C@@H]1C	/	.	/	/	/	/	/
CCOC(=O)C1(Cc2cccc(OC)c2)CCCN(S(=O)(=O)CC)C1 (stereo not drawn)	27	.	.	.	.	.	.
COc1ccc(CN2C[C@@H](CO)O[C@@H](n3cnc4c(NC5CC5)ncnc43)C2)cc1	/	.	/	/	/	/	/
Cc1ccc(S(=O)(=O)Nc2cc(S(=O)(=O)N3CCCCC3)ccc2N2CCOCC2)cc1	32.5	.	.	.	.	.	.
COc1cccc(CNC(=O)[C@H]2CCCN2C(=O)[C@H]2CCCN2C(=O)c2ccccc2C(F)(F)F)c1	/	.	/	/	/	/	/
O=C(Nc1ccc(-n2nncc2-c2ccco2)cc1)c1cccc(F)c1	39	.	.	.	.	62	49
CC[C@@H](C(=O)[C@@H](C)[C@@H](O)[C@H](C)CCc1ccc(C)c(O)c1C(=O)O)[C@H]1O[C@](CC)([C@H]2CC[C@](O)(CC)[C@H](C)O2)C[C@@H]1C	48.4	/	38.6	.	40.1	47.7	38.4
Cc1cc(CSc2ccccc2)ccc1NC(=O)COc1ccccc1	.	.	.	.	.	/	/
O=C(Nc1cccc([N+](=O)[O-])c1)c1cnccn1	.	.	.	.	.	/	/
COc1ccc2c(=O)c(-c3cnn(-c4ccccc4)c3)c(C)oc2c1	.	.	.	.	.	/	/
O=C(NCCC1=CCCCC1)c1coc(=O)c(Br)c1	33	.	.	.	.	.	24
C/C(CC(=O)Nc1ccc(N(C)C)cc1)=N\NC(=O)c1ccc([N+](=O)[O-])cc1	27	.	/	/	/	.	.
CN1/C(=C\C(=O)C(F)F)C(C)(C)c2ccccc21	.	.	.	.	.	/	/
Cc1ccc(CN2C(=O)c3ccccc3Sc3ccc(C(=O)NCCCN4CCOCC4)cc32)cc1	29	.	.	.	.	40	.
COC(=O)C1=C(N)Oc2cc(N(C)C)ccc2C1c1ccccc1OC (stereo not drawn)	25	.	.	.	.	.	33
CC(C)N1CC2(CC(c3ccccc3C(F)(F)F)=NO2)CN1C(=O)c1ccco1 (stereo not drawn)	/	.	/	/	/	/	/
Cc1ccc(NC(=O)CSc2n[nH]c(C)c2[N+](=O)[O-])cc1C	.	.	.	.	.	/	/
O=C(N/N=C/c1cccc([N+](=O)[O-])c1)c1ccc2nc[nH]c2c1	.	.	.	.	.	/	/
SMILES	GPR7 antag	GalR3 antag	CHO parental Ca	OX1R antag-1	OX1R antag-2	GPR7 antag cf	MCHR1 antag
CCOc1cccc(OCCNC2CCCC2)c1	61.4	.	.	.	.	.	.
CNC12CCc3cc(OC)c(OC)c(c31)-c1cc3c(cc1C2)OCO3 (stereo not drawn)	/	.	/	/	/	/	/
CCCCNC(=O)C[C@@H]1C[C@@]2(C(=O)OCC)CCC=C2N(CCC2=CCCCC2)C1=O	/	.	/	/	/	/	/
O=C(NC1CCCc2ccccc21)c1cccc(S(=O)(=O)N2CCN(c3ccccc3)CC2)c1 (stereo not drawn)	45	.	.	.	.	62	43
CC(=O)c1ccc(NC(=O)CSc2ccc(-c3sc(C)nc3C)nn2)cc1	26	.	.	.	.	43	76
CC[C@]12C(=O)N(C)C[C@H]([C@@H]3C(=O)N(Cc4ccccc4)C(=O)[C@@H]31)N2C(=O)c1ccc(F)cc1	/	.	/	/	/	/	/
Cc1ccc(/C=C(\CCC(=O)O)c2nc3ccccc3s2)cc1[N+](=O)[O-]	.	.	.	.	.	/	/
CCO[C@H]1OC(C(=O)NCc2ccccc2)=C[C@@H](c2ccc3c(c2)OCO3)[C@@H]1CCCO	33	.	.	.	.	.	.
COc1cc(OC)c(OC)cc1CCC(C)NCCC(c1ccccc1)c1ccccc1 (stereo not drawn)	60	.	.	.	.	55	49
COc1cc(OC)cc(C2=Cc3ccccc3C(CC(C)=O)N2c2ccc(C#CCCO)cc2)c1 (stereo not drawn)	/	.	/	/	/	/	/
O=[N+]([O-])c1ccc(Nc2ccc(F)cc2)nc1	.	.	.	.	.	/	/
NS(=O)(=O)c1ccc2nc(NC(=O)Nc3ccc(F)cc3)sc2c1	34	.	.	.	.	50	.
CCN(CC)c1ccc2cc(-c3nc4ccccc4[nH]3)c(=O)oc2c1	28	/	80	81	113	81	89
O=C(Nc1nnc([C@@H]2C[C@H](O)[C@@H](CO)O2)s1)c1cccc(OC(F)(F)F)c1	/	.	/	/	/	/	/
Nc1nc2c(ncn2[C@@H]2O[C@H](C(=O)N[C@H](Cc3ccccc3)C(=O)NCc3ccc4c(c3)OCO4)[C@@H](O)[C@H]2O)c(=O)[nH]1	/	.	/	/	/	/	/
COc1ccccc1-n1c(=O)oc2ccc(Cl)cc2c1=O	28.0	.	.	.	.	.	.
c1ccc(Cn2nnnc2C(c2cccs2)N2CCc3ccccc3C2)cc1 (stereo not drawn)	23	/	.	.	.	.	39
CN(C(=O)c1ccc(Cl)cc1)c1ccc(OCC(=O)Nc2cc(C(=O)O)ccc2Cl)cc1	/	.	/	/	/	/	/
Cc1cccc2cc(CN(CCCN(C)C)C(=S)NCCc3ccccc3)c(=O)[nH]c12	31	.	.	.	.	49	30
CN(Cc1ccccc1)C1=CC(=[N+]2CCCCC2)CC(C)(C)C1	40	42	.	.	.	57	48
CC1Cc2ccccc2N1Cc1cc(=O)n2ccsc2n1 (stereo not drawn)	.	.	.	.	.	/	/
Cc1cccc(N2CCN(C(=O)C3CCN(c4ncnc5c4nc4n5CCCCC4)CC3)CC2)c1C	27	.	.	.	.	25	61
CN(CCOc1ccccc1)C(=S)Nc1ccc(OC(F)F)cc1	31	.	.	.	.	.	32
CCOC(=O)N/N=C/c1cn(CCCOc2ccccc2)c2ccccc12	27	.	.	.	.	.	44
CCS(=O)(=O)c1ncc(Cl)c(C(=O)Nc2ccc(S(=O)(=O)N(C)c3ccccc3)cc2)n1	61	.	52	46	51	96	98
CN(CCOc1ccc(Cl)cc1)CC(=O)Nc1ccc(OC(F)F)cc1	39	.	.	.	.	.	.
COc1cccc(N2CCc3c(C)nc4ccc(Cl)cc4c32)c1	36	.	/	/	/	33	34
O=C(c1ccccc1-c1ccccc1)N1CCN(c2ccccn2)CC1	27	.	.	.	.	.	24
